A short description of experiment [1]: Evaluated in vitro for its ability to inhibit prostaglandin E2 production in cultured chondrocyte cells at 25 mg/kg dose. In kind it is functional, organism-based. To be noted: Rattus norvegicus.
The subject of experiment [2] is Rattus norvegicus. In words: Evaluated for the inhibition of adjuvant-induced hind paw edema in rats at 25 mg/kg dose. In kind it is functional. The essentials: (§1)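 Male Sprague-Dawley rats (180-200 g), groups of 10; 0.1 mL Freund's complete adjuvant (0.5 mg killed, dried Mycobacterium butyricum in mineral oil) intradermally into left hindpaw. Compound or vehicle (0.5% Tween 80 in water) by gastric lavage just before FCA (day 0) and at 24 and 48 h. Paw volume by plethysmometer before FCA and on day 3; % inhibition of mean edema versus control.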

The subject of experiment [3] is Rattus norvegicus. In words: Evaluated for the inhibition of adjuvant-induced hind paw edema in rats at 12 mg/kg dose. Type of experiment: functional. The essentials:
as §1

Experiment [4] is described as follows: Evaluated in vitro for its ability to inhibit prostaglandin E2 production in cultured chondrocyte cells at 12 mg/kg dose. Type of experiment: functional, organism-based. The conditions noted are these: Rattus norvegicus.

SMILES strings stand for the structures. Where only a bound is given, the exact number is not on record here.

As a reminder, the IC50 is the concentration that gives 50% inhibition. A lower IC50 goes with greater potency. What is called inhibition in vivo is the share of the control response that was lost under treatment.

`CCc1cc(O)cc2c3c([nH]c12)C(CC)(CC(=O)O)OCC3` (stereo not drawn) [6-HYDROXYETODOLAC] yielded a half-maximal inhibitory concentration (IC50) in experiment [1] of 6500 nM. Also, the inhibition in vivo at 25 mg/kg with Rattus norvegicus [2] came out at 10%.

In the case of `CCc1c(O)ccc2c3c([nH]c12)C(CC)(CC(=O)O)OCC3` (stereo not drawn) [7-HYDROXYETODOLAC], the inhibition in vivo at 12 mg/kg in the experiment with Rattus norvegicus [3] came to 8%. In addition, it took 50 µM to reach half-maximal inhibition in experiment [4] (IC50).

On to `CCc1cccc2c3c([nH]c12)C(CC)(CC(=O)O)OCC3=O` (stereo not drawn), for which the midpoint of inhibition in experiment [1], the IC50, lay at 185 nM. Also, in the experiment with Rattus norvegicus [2], the inhibition in vivo at 25 mg/kg was 21%.

The molecule `CCc1cccc2c3c([nH]c12)C(CC)(CC(=O)O)OCC3` (stereo not drawn) [ETODOLAC] yielded a 50% inhibitory concentration (IC50) in experiment [1] of 25 nM. Besides, in the experiment on Rattus norvegicus [2], the inhibition in vivo at 25 mg/kg was 65%.

As to `CCc1cccc2c3c(n(C)c12)C(CC)(CC(=O)O)OCC3` (stereo not drawn), half-maximal inhibition in experiment [1] (IC50) was put at 25000 nM. For the same molecule, in the experiment on Rattus norvegicus [2], the inhibition in vivo at 25 mg/kg was found to be 11%.

`CCC1(CC(=O)O)OCCc2c1[nH]c1c(C(C)O)cccc21` (stereo not drawn) [8-(1-HYDROXYETHYL)ETODOLAC] displayed a 50% inhibitory concentration (IC50) in experiment [1] of 2000 nM. Also, the inhibition in vivo at 25 mg/kg in the experiment with Rattus norvegicus [2] came out at 14%.

In experiment [1], `CCc1cccc2c3c([nH]c12)C(CC)(CC(=O)O)OCC3NC(N)=O` (stereo not drawn) [4-UREIDOETODOLAC] had an IC50 of more than 100000 nM.

These data come from ChEMBL document CHEMBL1124196, “Etodolac, a novel antiinflammatory agent. The syntheses and biological evaluation of its metabolites” (J Med Chem, 1988).
